Screens as filed in PubChem.
NPY Y1 blocker – NPY-Y1 receptor antagonists, primary screen, cell-based. Neuropeptide Y receptor type 1 (Homo sapiens), P25929. inhibition, % at 3.6 µM. actives 1% (n = 200,000). HEK293-CNG Y1 cells, membrane potential fluorescence; NPY at EC95, then isoproterenol;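 active means inhibition above the campaign mean inhibition of all tested compounds plus 3 SD, cut at about 20% in these data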
Target sequence (P25929 whole entry, looked up): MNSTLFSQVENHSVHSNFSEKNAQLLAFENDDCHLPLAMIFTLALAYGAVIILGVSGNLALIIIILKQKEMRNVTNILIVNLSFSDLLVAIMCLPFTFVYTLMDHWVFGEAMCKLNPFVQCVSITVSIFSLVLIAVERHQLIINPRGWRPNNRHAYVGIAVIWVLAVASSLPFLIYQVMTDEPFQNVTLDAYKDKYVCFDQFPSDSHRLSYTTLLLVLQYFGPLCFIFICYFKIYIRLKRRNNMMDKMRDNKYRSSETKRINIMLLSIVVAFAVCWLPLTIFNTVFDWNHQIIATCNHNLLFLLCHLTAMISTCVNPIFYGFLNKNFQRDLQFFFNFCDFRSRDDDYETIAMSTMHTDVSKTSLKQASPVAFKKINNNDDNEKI
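Material: HEK293 Y1/CNG channel cell line | Also added: NPY (25 nM), isoproterenol (1 µM), Ro 20-1724 (25 µM) | Compound: One concentration, 3.6 µM, in 0.4% DMSO | Schedule: 3 h dye uptake, 1 h room-temperature compound, 45 min post-isoproterenol | Signal: Membrane-potential fluorescent dye readout | Read-out: % inhibition of NPY effect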
NPY-Y2 PAM-ag – NPY-Y2 potentiators or agonists, primary screen, cell-based; activation, % at 3.6 µM; cells expressing NPY-Y2, potentiator/agonist read-out; Neuropeptide Y receptor type 2 (Homo sapiens), P49146; actives 0.45% (n = 220,000); in the data active means activation above about 27%;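 further: cells stimulated with NPY near EC25 plus isoproterenol at EC100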
NPY Y2 blocker – NPY-Y2 receptor antagonists, primary screen, cell-based; actives 0.99% (n = 140,000); AID 793, 2007; NPY-Y2 expressing cells, antagonist mode; inhibition, % at 2.7 µM; in the data active means inhibition above about 17%
NPY1 pot ag – NPY-Y1 receptor potentiators or agonists, primary screen, cell-based | Neuropeptide Y receptor type 1 (Homo sapiens), P25929 | NPY-Y1 expressing cells, potentiator/agonist activation | activation, % at 3.6 µM | actives 0.37% (n = 220,000) | AID 1304, 2008; in the data active means activation above about 33%, passing the limit was not always enough;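 further: cells stimulated with NPY at EC10 then isoproterenol at EC100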
NPY-Y2 confirm – NPY-Y2 potentiators or agonists, confirmation, cell-based | activation, % at 3.6 µM | actives 20% (n = 450) | cell-based NPY-Y2 potentiator/agonist assay | AID 1539, 2009 | shares compounds with NPY-Y2 PAM-ag; in the data active means activation above about 33%
NPY-Y1 potentiator – NPY-Y1 potentiators or agonists, counter-screen for NPY-Y2 potentiator project, cell-based, fluorescence; shares compounds with NPY-Y2 PAM-ag; Y1 HEK293-CNG cells, membrane potential fluorescence; activation, % at 3.6 µM; actives 20% (n = 450); in the data active means activation above about 45%;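 further: cells stimulated with submaximal NPY then isoproterenol with phosphodiesterase inhibitor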
NPY-Y1 agonist 2 – NPY-Y1 direct agonists, selectivity assay for NPY-Y2 potentiator project, cell-based, fluorescence; shares compounds with NPY-Y2 PAM-ag; HEK293 Y1-CNGC, membrane potential fluorescence, agonism; activation, % at 3.6 µM; actives 37% (n = 450); AID 1702, 2009;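 active means activation above the mean of DMSO-only control wells plus 3 SD, cut at about 18% in these data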;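 further: cells stimulated with 1 µM isoproterenol plus the PDE inhibitor Ro 20-1724; Y1 agonists lower the membrane potential dye signal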
CNGC inh – CNGC cAMP sensor activity inhibitors, counter-screen for NPY-Y2 potentiator project, cell-based, HEK293-CNG parental, membrane potential fluorescence. shares compounds with NPY-Y2 PAM-ag. isoproterenol cAMP. inhibition, % at 3.6 µM. actives 32% (n = 450);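 active means inhibition above the control-well mean plus 3 SD of those wells, cut at about 22% in these data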
NPY-Y2 ag 2 – NPY-Y2 direct agonists, counter-screen for NPY-Y2 potentiator project, cell-based, fluorescence | HEK293 Y2/CNGC cells, membrane potential fluorescence, agonist mode | activation, % at 3.6 µM | AID 1710, 2009 | actives 56% (n = 450) | shares compounds with NPY-Y2 PAM-ag;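 active means activation above the mean of solvent-only control wells plus 3 SD, cut at about 10% in these data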;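 further: cells stimulated by isoproterenol with no NPY added so direct agonism is tested; agonism lowers probe fluorescence through less cAMP and CNG channel opening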
Hits are given with their value; n = inactive; x = not tested or not shown. Only some compounds are listed: those with a hit (about 1.8% of all), similar ones and a draw of the others.

SMILES | NPY Y1 blocker | NPY-Y2 PAM-ag | NPY Y2 blocker | NPY1 pot ag | NPY-Y2 confirm | NPY-Y1 potentiator | NPY-Y1 agonist 2 | CNGC inh | NPY-Y2 ag 2
Nc1nc(Nc2ccc(Cl)cc2)nc2ccccc12 | n | 51 | n | n | 55 | 65 | 41 | 50 | 42
O=C1/C(=C/c2ccc(O)c(O)c2)SC(=S)N1Nc1ccccc1 | n | 39 | x | n | 34 | n | 25 | n | 28
O=C(CCN1CCCCCC1)c1ccccc1 | n | n | n | n | x | x | x | x | x
COC(=O)/C(=C\Nc1cccc(Cl)c1C)c1ncc(C(F)(F)F)cc1Cl | n | 58 | n | n | n | n | n | n | n
O=[N+]([O-])c1ccc(/C=N/NC2=NS(=O)(=O)c3ccccc32)cc1 | n | n | x | n | x | x | x | x | x
Cc1sc(-c2ccccn2)nc1OC(=O)c1ccc(F)cc1F | n | 36.8 | x | n | n | n | n | n | 18.4
CN1C(=O)C(CC(=O)Nc2ccc(F)cc2)N(NC(=O)c2cccc(F)c2)C1=S (stereo not given) | x | n | x | n | x | x | x | x | x
Oc1ccccc1N=Nc1ccccc1O | n | 29 | x | n | 36 | 46 | 30 | 27 | 43
CN(C)CCN(C(=O)c1ccc(S(=O)(=O)N(C)c2ccccc2)cc1)c1nc2cc3c(cc2s1)OCCO3 | x | n | x | n | x | x | x | x | x
COc1ccc(-c2nc3cnccn3c2Nc2ccc(C)cc2)cc1 | n | 29 | n | n | 47 | n | 29 | 27 | 52
CC(=O)NS(=O)(=O)c1cccnc1Nc1ccc(Cl)cc1 | n | n | n | n | x | x | x | x | x
Nc1[nH]nc2c1NN(c1ccc(Cl)cc1Cl)N2 | n | 32 | n | n | n | n | n | 24 | 21
CC(NC(=O)Cc1cccc(C(F)(F)F)c1)c1ccc(F)cc1 (stereo not given) | n | n | x | n | x | x | x | x | x
O=C(NC(NC(=S)Nc1cccc(Cl)c1)C(Cl)(Cl)Cl)OCc1ccccc1 (stereo not given) | n | 33 | n | n | n | n | 30 | 28 | 34
COc1cc2c(cc1OC)CN(C(=O)c1sc(-c3cnccn3)nc1C)CC2 | x | n | x | n | x | x | x | x | x
O=[N+]([O-])c1cc(C(F)(F)F)cc([N+](=O)[O-])c1NCCNC(=S)Nc1ccc(Cl)c(Cl)c1 | x | 102 | x | n | 34 | n | 18 | n | 47
COc1cccc2cc(C(=O)NCCc3c[nH]c4ccccc34)c(=O)oc12 | n | n | x | n | x | x | x | x | x
Cc1cc(Cl)n2nc(C)c(-c3ccc(Cl)cc3)c2n1 | n | 28.3 | x | n | 41.6 | 59.3 | 58.8 | 62.5 | 45.5
O=C(CCc1ccccc1O)N/N=C/c1ccc(Sc2cccc3cccnc23)o1 | n | 37 | n | n | n | n | 34 | 22 | 22
Cc1nn(Cc2ccc(F)cc2)c(C)c1NC(=O)c1cnn2c1NC(c1ccccc1)CC2C(F)(F)F (stereo not given) | n | 34 | n | n | n | n | 19 | 22 | 27
COc1ccc2cc(CCN3C(=O)c4ccccc4C3=O)c(=O)[nH]c2c1 | n | n | n | n | x | x | x | x | x
Cc1ccccc1N1C(=O)CN(Cc2sccc2C)C1=S | n | n | n | n | x | x | x | x | x
CC12COC3(C(=O)Nc4ccccc4)CC1CCC32C (stereo not given) | n | n | x | n | x | x | x | x | x
CC/C(=N\NC(N)=O)c1ccc(OC(F)F)cc1 | x | n | x | n | x | x | x | x | x
CCn1c2ccccc2c2cc(NC(=O)CN(C)CC(=O)Nc3ccc(N4CCOCC4)cc3)ccc21 | n | 26.8 | x | n | n | n | n | n | 17.7
SMILES | NPY Y1 blocker | NPY-Y2 PAM-ag | NPY Y2 blocker | NPY1 pot ag | NPY-Y2 confirm | NPY-Y1 potentiator | NPY-Y1 agonist 2 | CNGC inh | NPY-Y2 ag 2
COCCSc1nc(N)c2c3c(sc2n1)CN(C)CC3 | x | n | x | n | x | x | x | x | x
O=C(Nc1ccc(N2CCOCC2)cc1)C1CC(=O)N(c2ccc(F)cc2)C1 (stereo not given) | n | n | x | n | x | x | x | x | x
COc1ccc(C2c3c(ncn(Cc4ccco4)c3=N)Oc3ccc4ccccc4c32)cc1 (stereo not given) | n | n | n | n | x | x | x | x | x
CC1(C)C(=O)Nc2ccccc2N1C(=O)COc1cccnc1[N+](=O)[O-] | n | n | x | n | x | x | x | x | x
Cc1c(C(=O)O)[nH]c2ccc([N+](=O)[O-])cc12 | n | 30 | x | n | n | n | 39 | n | 31
Nc1sc(-c2ccccc2)cc1-c1n[nH]c(=S)n1C1CCCCC1 | x | 102.0 | x | n | n | n | n | n | 24.6
O=C(NCc1n[nH]c(=S)n1-c1ccc(Br)cc1)c1cccs1 | n | n | x | n | x | x | x | x | x
Cc1ccc(NS(=O)(=O)c2ccc(C(=O)N3CCN(c4ncccn4)CC3)cc2)cc1 | n | 35 | x | n | n | n | n | n | n
Nc1c(-c2ccccc2)cnn1-c1cccc(C(F)(F)F)c1 | n | n | n | n | x | x | x | x | x
CC(C)C(=O)Nc1ccc(N2CCN(c3ccc(F)cc3)CC2)cc1 | n | 31 | x | n | n | n | n | n | n
Nc1c(-c2cccc(Cl)c2)cnn1-c1cccc(C(F)(F)F)c1 | n | 42 | n | n | 61 | 68 | 61 | 47 | 74
CC(=O)NC(Cc1ccccc1C)C(=O)NC1CCN(C(=O)c2ccc(C)cc2)CC1 (stereo not given) | n | n | x | n | x | x | x | x | x
CCOC(=O)C1(Cc2cccc(OC)c2)CCN(CC2CC=CCC2)CC1 (stereo not given) | n | n | x | n | x | x | x | x | x
O=C(N/N=C/c1ccc(OC(F)F)cc1)c1cccc(S(=O)(=O)N2CCOCC2)c1 | n | 57.2 | x | n | n | n | n | n | 10.0
O=Cc1cc(N=Nc2ccccc2Cl)ccc1O | n | 34 | x | n | 42 | 51 | 25 | 25 | 39
CC(=O)N(Cc1ccc(F)cc1)C1=C(NCc2ccccc2)C(=O)c2ccccc2C1=O | n | 38 | n | n | n | n | n | n | 10
Clc1ccc2[nH]c3c(c2c1)CCc1cn[nH]c1-3 | n | 46.1 | n | n | 33.5 | 45.0 | 34.3 | 35.4 | 25.1
CCOC(=O)c1[nH]c2ccc(F)cc2c1NC(=O)CN1CCN(C/C=C/c2ccccc2)CC1 | n | 37.9 | n | n | 67.0 | 90.2 | 68.5 | 70.7 | 52.5
OCC1(Cc2ccccc2)CCCN(Cc2ccn[nH]2)C1 (stereo not given) | n | n | x | n | x | x | x | x | x
CC(=O)Nc1cc(NC(C)=O)c(N=Nc2ccccc2)cc1C | x | n | x | n | x | x | x | x | x
CN1C/C(=N\S(=O)(=O)c2ccccc2)N(C)C1=O | n | 101.2 | n | n | n | n | n | n | n
CC(C)(C)CC(=O)NCCc1csc(-c2ccccc2)n1 | x | n | x | n | x | x | x | x | x
